Assay results reported in paper PMC3176992 (Molecular psychiatry, 2010).
Entries after “also recorded” stand apart in the source; their conditions may differ. Peptide text beside a SMILES is read from it. * marks the point of attachment. Cbz = O=C(OCc1ccccc1)*

What was measured:
[1] = system: GluR1; assay: GluR1 level in primary hippocampal neurons; format: cell-based, rat; settings: 10 µM MG132 or 25 µg/ml leupeptin for 7 h, then 10 µM peptide 40 min; N=4
[2] = system: TNIK; assay: TNIK level and phosphorylation in primary hippocampal neurons; format: cell-based, rat; settings: 10 µM MG132 or 25 µg/ml leupeptin for 7 h, then 10 µM peptide 40 min; N=4
[3] = system: PSD-95; assay: PSD-95 level in primary hippocampal neurons; format: cell-based, rat; settings: 10 µM MG132 or 25 µg/ml leupeptin for 7 h, then 10 µM peptide 40 min; N=4
[4] = system: HA-TNIK; assay: Co-immunoprecipitation of DISC1 with TNIK from HEK293 cells; format: binding, human; settings: HA-TNIK and Myc-DISC1 construct coexpressed in HEK293 cells
Method in brief: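 HEK293 cells in DMEM with 10% heat-inactivated FBS, seeded at 40–80% density and transfected 24 h later (Lipofectamine 2000). Lysed in co-IP buffer (50 mM Tris-Cl pH 7.5, 150 mM NaCl, 1 mM EDTA, 1% Triton X-100) with protease/phosphatase inhibitors, 30 min at 4 °C, then cleared at 12000 g. Protein G beads loaded with 1–3 µg antibody for 1 h, incubated with lysate 2 h to overnight at 4 °C, washed, and run on 4–12% Bis-Tris gels for western blot.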

[5] = system: TNIK in NIH3T3 cells; assay: TNIK-induced cell rounding assay; format: cell-based; settings: for inhibition of TNIK-induced cell rounding: NIH3T3 cells co-transfected with HA-TNIK WT and DISC1 construct
Method in brief: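 NIH3T3 cells in DMEM with 10% heat-inactivated FBS, seeded at 40–80% density and co-transfected 24 h later (Lipofectamine 2000) with HA-tagged TNIK and Myc-tagged DISC1 constructs. Immunofluorescence staining with anti-HA/anti-Myc antibodies. Rounding was scored as cell length-to-breadth ratio measured from TNIK (HA) staining.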

Row | Molecule | DISCpep-WT-tat-induced loss of GluR1, with inhibitor pretreatment [1] | dephosphorylation of TNIK at S769, with inhibitor pretreatment [2] | DISCpep-WT-tat-induced loss of PSD-95, with inhibitor pretreatment [3] | inhibition of TNIK-induced cell rounding [5] | further results
1 | CC(C)C[C@@H](C=O)NC(=O)[C@H](CC(C)C)NC(=O)[C@H](CC(C)C)NC(=O)OCc1ccccc1 [MG132] (Cbz-Leu-Leu-Leu-aldehyde) | a reciprocal effect observed for GluR1; also recorded: GluR1 degradation still occurred | neither affected by MG132 or leupeptin | blocked by MG132; also recorded: rescued | – | dephosphorylation of TNIK at S764, with inhibitor pretreatment [2]: not affected by MG132
2 | CC(=O)N[C@@H](CC(C)C)C(=O)N[C@@H](CC(C)C)C(=O)N[C@H](C=O)CCCNC(=N)N [leupeptin] | a reciprocal effect observed for GluR1; also recorded: rescued | neither affected by MG132 or leupeptin | not leupeptin | – | –
3 | DISC1 ΔTNIK: DISC1 with amino acids 329–350 deleted, expressed from plasmid (protein, left off: Myc, end not stated, kept) MPGGGPQGAPAAAGGGGVSHRAGSRDCLPPAACFRRRRLARRPGYMRSSTGPGIGFLSPAVGTLFRFPGGVSGEESHHSESRARQCGLDSRGLLVRSPVSKSAAAPTVTSVRGTSAHFGIQLRGGTRLPDRLSWPCGPGSAGWQQEFAAMDSSETLDASWEAACSDGARRVRAAGSLPSAELSSNSCSPGCGPEVPPTPPGSHSAFTSSFSFIRLSLGSAGERGEAEGCPPSREAESHCQSPQEMGAKAASLDGPHEDPRCLSRPFSLLATRVSADLAQAARNSSRPERDMHSLPDMDPGSSSSLDPSLAGCGGDGSSGSGDAHSWDTISLRLKLQKLQEDAVENDDYDKAETLQQRLEDLEQEKISLHFQLPSRQPALSSFLGHLAAQVQAALRRGATQQASGDDTHTPLRMEPRLLEPTAQDSLHVSITRRDWLLQEKQQLQKEIEALQARMFVLEAKDQQLRREIEEQEQQLQWQGCDLTPLVGQLSLGQLQEVSKALQDTLASAGQIPFHAEPPETIRSLQERIKSLNLSLKEITTKVCMSEKFCSTLRKKVNDIETQLPALLEAKMHAISGNHFWTAKDLTEEIRSLTSEREGLEGLLSKLLVLSSRNVKKLGSVKEDYNRLRREVEHQETAYETSVKENTMKYMETLKNKLCSCKCPLLGKVWEADLEACRLLIQSLQLQEARGSLSVEDERQMDDLEGAAPPIPPRLHSEDKRKTPLKVLEEWKTHLIPSLHCAGGEQKEESYILSAELGEKCEDIGKKLLYLEDQLHTAIHSHDEDLIQSLRRELQMVKETLQAMILQLQPAKEAGEREAAASCMTAGVHEAQA | – | – | – | – | interaction with TNIK (co-IP) ([4]; listed as Myc-DISC1 ΔTNIK): abolition of interaction with TNIK
4 | DISC1 AS1: DISC1 containing the mutation VLR336–338AAA, expressed from plasmid (protein, left off: Myc, end not stated, kept) MPGGGPQGAPAAAGGGGVSHRAGSRDCLPPAACFRRRRLARRPGYMRSSTGPGIGFLSPAVGTLFRFPGGVSGEESHHSESRARQCGLDSRGLLVRSPVSKSAAAPTVTSVRGTSAHFGIQLRGGTRLPDRLSWPCGPGSAGWQQEFAAMDSSETLDASWEAACSDGARRVRAAGSLPSAELSSNSCSPGCGPEVPPTPPGSHSAFTSSFSFIRLSLGSAGERGEAEGCPPSREAESHCQSPQEMGAKAASLDGPHEDPRCLSRPFSLLATRVSADLAQAARNSSRPERDMHSLPDMDPGSSSSLDPSLAGCGGDGSSGSGDAHSWDTLLRKWEPAAADCLLRNRRQMEVISLRLKLQKLQEDAVENDDYDKAETLQQRLEDLEQEKISLHFQLPSRQPALSSFLGHLAAQVQAALRRGATQQASGDDTHTPLRMEPRLLEPTAQDSLHVSITRRDWLLQEKQQLQKEIEALQARMFVLEAKDQQLRREIEEQEQQLQWQGCDLTPLVGQLSLGQLQEVSKALQDTLASAGQIPFHAEPPETIRSLQERIKSLNLSLKEITTKVCMSEKFCSTLRKKVNDIETQLPALLEAKMHAISGNHFWTAKDLTEEIRSLTSEREGLEGLLSKLLVLSSRNVKKLGSVKEDYNRLRREVEHQETAYETSVKENTMKYMETLKNKLCSCKCPLLGKVWEADLEACRLLIQSLQLQEARGSLSVEDERQMDDLEGAAPPIPPRLHSEDKRKTPLKVLEEWKTHLIPSLHCAGGEQKEESYILSAELGEKCEDIGKKLLYLEDQLHTAIHSHDEDLIQSLRRELQMVKETLQAMILQLQPAKEAGEREAAASCMTAGVHEAQA | – | – | – | could not inhibit TNIK in cell-based assays | interaction with TNIK (co-IP) ([4]; listed as Myc-DISC1 AS1): only showed a weak interaction with TNIK
5 | DISC1 WT: wild-type human DISC1 expressed from plasmid (protein, left off: Myc, end not stated, kept) MPGGGPQGAPAAAGGGGVSHRAGSRDCLPPAACFRRRRLARRPGYMRSSTGPGIGFLSPAVGTLFRFPGGVSGEESHHSESRARQCGLDSRGLLVRSPVSKSAAAPTVTSVRGTSAHFGIQLRGGTRLPDRLSWPCGPGSAGWQQEFAAMDSSETLDASWEAACSDGARRVRAAGSLPSAELSSNSCSPGCGPEVPPTPPGSHSAFTSSFSFIRLSLGSAGERGEAEGCPPSREAESHCQSPQEMGAKAASLDGPHEDPRCLSRPFSLLATRVSADLAQAARNSSRPERDMHSLPDMDPGSSSSLDPSLAGCGGDGSSGSGDAHSWDTLLRKWEPVLRDCLLRNRRQMEVISLRLKLQKLQEDAVENDDYDKAETLQQRLEDLEQEKISLHFQLPSRQPALSSFLGHLAAQVQAALRRGATQQASGDDTHTPLRMEPRLLEPTAQDSLHVSITRRDWLLQEKQQLQKEIEALQARMFVLEAKDQQLRREIEEQEQQLQWQGCDLTPLVGQLSLGQLQEVSKALQDTLASAGQIPFHAEPPETIRSLQERIKSLNLSLKEITTKVCMSEKFCSTLRKKVNDIETQLPALLEAKMHAISGNHFWTAKDLTEEIRSLTSEREGLEGLLSKLLVLSSRNVKKLGSVKEDYNRLRREVEHQETAYETSVKENTMKYMETLKNKLCSCKCPLLGKVWEADLEACRLLIQSLQLQEARGSLSVEDERQMDDLEGAAPPIPPRLHSEDKRKTPLKVLEEWKTHLIPSLHCAGGEQKEESYILSAELGEKCEDIGKKLLYLEDQLHTAIHSHDEDLIQSLRRELQMVKETLQAMILQLQPAKEAGEREAAASCMTAGVHEAQA | – | – | – | unable to induce cell rounding; also recorded: inhibits TNIK-induced cell rounding | length-to-breadth ratio of cells ([5]; NIH3T3 cells, co-expressed with TNIK, versus empty vector, N>30): significantly increased the average length-to-breadth ratio of a cell; interaction with TNIK (co-IP) [4]: co-immunoprecipitates with HA-TNIK
